# Source: ChEMBL document CHEMBL1649483, “Molecular analysis of the gyrA and gyrB quinolone resistance-determining regions of fluoroquinolone-resistant Clostridium difficile mutants selected in vitro” (2009)
# Columns and labels:
# Type in all cases: functional
# [1] = test system: Clostridioides difficile; test: Antimicrobial activity against Clostridium difficile CD5d harboring GyrB Ser416Ala mutant gene selected after 4 ug/ml of moxifloxacin by Etest method
# [2] = test system: Clostridioides difficile; test: Antimicrobial activity against Clostridium difficile C253F selected after 8 ug/ml of levofloxacin by Etest method
# [3] = test system: Clostridioides difficile; test: Antimicrobial activity against Clostridium difficile C253h harboring GyrA Ala118Ser mutant gene selected after 8 ug/ml of moxifloxacin by Etest method
# [4] = test system: Clostridioides difficile; test: Antimicrobial activity against Clostridium difficile BI2A selected after 4 ug/ml of levofloxacin by Etest method
# In short: (§1)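 Stable in vitro-selected mutant tested for gatifloxacin susceptibility by Etest, per the manufacturer's instructions, with an 8 μg/ml breakpoint. For selection, the parent was grown in antibiotic-free brain heart infusion (BHI) for 24 h at 35°C under anaerobic conditions. […] Later steps used double the MIC. Stability was confirmed by three subcultures.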
# [5] = test system: Clostridioides difficile; test: Antimicrobial activity against Clostridium difficile CD5E harboring GyrB Ser416Ala mutant gene selected after 8 ug/ml of levofloxacin by Etest method
# [6] = test system: Clostridioides difficile; test: Antimicrobial activity against Clostridium difficile C253C selected after 4 ug/ml of levofloxacin by Etest method
# [7] = test system: Clostridioides difficile; test: Antimicrobial activity against Clostridium difficile 630d selected after 4 ug/ml of moxifloxacin by Etest method; in short: as §1
# [8] = test system: Clostridioides difficile; test: Antimicrobial activity against Clostridium difficile 630 expressing tcdA and tcdB gene by Etest method
# In short: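 Parent clinical or nontoxigenic isolate tested for gatifloxacin susceptibility by Etest, run per the manufacturer's instructions; a fluoroquinolone breakpoint of 8 μg/ml was applied.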
# [9] = test system: Clostridioides difficile; test: Antimicrobial activity against Clostridium difficile A422F harboring GyrB Leu451Phe mutant gene selected after 8 ug/ml of levofloxacin by Etest method; in short: as §1
# [10] = test system: Clostridioides difficile; test: Antimicrobial activity against Clostridium difficile CD5h harboring GyrA Ala118Ser, Thr82Ala and GyrB Ser416Ala mutant gene selected after 8 ug/ml of moxifloxacin by Etest method
# [11] = test system: Clostridioides difficile; test: Antimicrobial activity against Clostridium difficile C253f selected after 4 ug/ml of moxifloxacin by Etest method
# [12] = test system: Clostridioides difficile; test: Antimicrobial activity against Clostridium difficile 630A selected after 4 ug/ml of levofloxacin by Etest method; in short: as §1
# [13] = test system: Clostridioides difficile; test: Antimicrobial activity against Clostridium difficile A422a selected after 2 ug/ml of moxifloxacin by Etest method; in short: as §1
# [14] = test system: Clostridioides difficile; test: Antimicrobial activity against Clostridium difficile BI2a harboring GyrB Arg447Lys mutant gene selected after 2 ug/ml of moxifloxacin by Etest method; in short: as §1
# [15] = test system: Clostridioides difficile; test: Antimicrobial activity against Clostridium difficile A422A selected after 4 ug/ml of levofloxacin by Etest method; in short: as §1
# [16] = test system: Clostridioides difficile; test: Antimicrobial activity against Clostridium difficile BI2c harboring GyrB Arg447Lys mutant gene selected after 2 ug/ml of moxifloxacin by Etest method; in short: as §1
# [17] = test system: Clostridioides difficile; test: Antimicrobial activity against Clostridium difficile C253c selected after 2 ug/ml of moxifloxacin by Etest method
# [18] = test system: Clostridioides difficile; test: Antimicrobial activity against Clostridium difficile CD5i harboring GyrA Ala92Glu and GyrB Ser416Ala mutant genes selected after 8 ug/ml of moxifloxacin by Etest method
# [19] = test system: Clostridioides difficile; test: Antimicrobial activity against Clostridium difficile CD5C harboring GyrB Ser416Ala mutant gene selected after 4 ug/ml of levofloxacin by Etest method
# [20] = test system: Clostridioides difficile; test: Antimicrobial activity against Clostridium difficile C253a selected after 2 ug/ml of moxifloxacin by Etest method
# [21] = test system: Clostridioides difficile; test: Antimicrobial activity against Clostridium difficile CD5B harboring GyrB Ser416Ala mutant gene selected after 4 ug/ml of levofloxacin by Etest method
# [22] = test system: Clostridioides difficile; test: Antimicrobial activity against Clostridium difficile 630f selected after 4 ug/ml of moxifloxacin by Etest method; in short: as §1
# [23] = test system: Clostridioides difficile; test: Antimicrobial activity against Clostridium difficile CD5F harboring GyrB Ser416Ala mutant gene selected after 8 ug/ml of levofloxacin by agar dilution method
# [24] = test system: Clostridioides difficile; test: Antimicrobial activity against Clostridium difficile C253 expressing tcdA and tcdB gene by agar dilution method
# [25] = test system: Clostridioides difficile; test: Antimicrobial activity against Clostridium difficile 630a selected after 2 ug/ml of moxifloxacin by agar dilution method
# [26] = test system: Clostridioides difficile; test: Antimicrobial activity against Clostridium difficile CD5d harboring GyrB Ser416Ala mutant gene selected after 4 ug/ml of moxifloxacin by agar dilution method
# [27] = test system: Clostridioides difficile; test: Antimicrobial activity against Clostridium difficile CD5i harboring GyrA Ala92Glu and GyrB Ser416Ala mutant genes selected after 8 ug/ml of moxifloxacin by agar dilution method
# [28] = test system: Clostridioides difficile; test: Antimicrobial activity against Clostridium difficile 630D harboring GyrA Ala118Val mutant gene selected after 8 ug/ml of levofloxacin by agar dilution method
# [29] = test system: Clostridioides difficile; test: Antimicrobial activity against Clostridium difficile A422c selected after 2 ug/ml of moxifloxacin by agar dilution method
# [30] = test system: Clostridioides difficile; test: Antimicrobial activity against Clostridium difficile A422f selected after 4 ug/ml of moxifloxacin by agar dilution method
# [31] = test system: Clostridioides difficile; test: Antimicrobial activity against Clostridium difficile 630d selected after 4 ug/ml of moxifloxacin by agar dilution method
# [32] = test system: Clostridioides difficile; test: Antimicrobial activity against Clostridium difficile C253g harboring GyrA Ala118Ser mutant gene selected after 8 ug/ml of moxifloxacin by agar dilution method
# [33] = test system: Clostridioides difficile; test: Antimicrobial activity against Clostridium difficile C253f selected after 4 ug/ml of moxifloxacin by agar dilution method
# [34] = test system: Clostridioides difficile; test: Antimicrobial activity against Clostridium difficile A422B selected after 4 ug/ml of levofloxacin by agar dilution method
# [35] = test system: Clostridioides difficile; test: Antimicrobial activity against Clostridium difficile BI2a harboring GyrB Arg447Lys mutant gene selected after 2 ug/ml of moxifloxacin by agar dilution method
# [36] = test system: Clostridioides difficile; test: Antimicrobial activity against Clostridium difficile 630c selected after 2 ug/ml of moxifloxacin by agar dilution method
# [37] = test system: Clostridioides difficile; test: Antimicrobial activity against Clostridium difficile CD5 1-g harboring GyrA Ala92Glu and GyrB Ser416Ala mutant genes selected after 8 ug/ml of moxifloxacin by agar dilution method
# [38] = test system: Clostridioides difficile; test: Antimicrobial activity against Clostridium difficile C253D selected after 8 ug/ml of levofloxacin by agar dilution method
# [39] = test system: Clostridioides difficile; test: Antimicrobial activity against Clostridium difficile A422a selected after 2 ug/ml of moxifloxacin by agar dilution method
# [40] = test system: Clostridioides difficile; test: Antimicrobial activity against Clostridium difficile C253A selected after 4 ug/ml of levofloxacin by agar dilution method
# [41] = test system: Clostridioides difficile; test: Antimicrobial activity against Clostridium difficile CD5D harboring GyrB Ser416Ala mutant gene selected after 8 ug/ml of levofloxacin by agar dilution method
# [42] = test system: Clostridioides difficile; test: Antimicrobial activity against Clostridium difficile A422i harboring GyrA Asp81Asn mutant gene selected after 8 ug/ml of moxifloxacin by agar dilution method
# [43] = test system: Clostridioides difficile; test: Antimicrobial activity against Clostridium difficile BI2C selected after 4 ug/ml of levofloxacin by agar dilution method
compound,measurement,setting,value
COc1c(N2CCNC(C)C2)c(F)cc2c(=O)c(C(=O)O)cn(C3CC3)c12 (stereo not drawn) [GATIFLOXACIN],MIC,[1],0.75 µg/mL
same,MIC,[2],1 µg/mL
same,MIC,[3],8 µg/mL
same,MIC,[4],2 µg/mL
same,MIC,[5],2 µg/mL
same,MIC,[6],0.5 µg/mL
same,MIC,[7],2 µg/mL
same,MIC,[8],0.75 µg/mL
same,MIC,[9],2 µg/mL
same,MIC,[10],16 µg/mL
same,MIC,[11],1 µg/mL
same,MIC,[12],0.75 µg/mL
same,MIC,[13],1.5 µg/mL
same,MIC,[14],1.5 µg/mL
same,MIC,[15],1 µg/mL
same,MIC,[16],1.5 µg/mL
same,MIC,[17],1 µg/mL
same,MIC,[18],3 µg/mL
same,MIC,[19],0.5 µg/mL
same,MIC,[20],1 µg/mL
same,MIC,[21],0.5 µg/mL
same,MIC,[22],2 µg/mL
C[C@H]1COc2c(N3CCN(C)CC3)c(F)cc3c(=O)c(C(=O)O)cn1c23.C[C@H]1COc2c(N3CCN(C)CC3)c(F)cc3c(=O)c(C(=O)O)cn1c23.O [LEVOFLOXACIN],MIC,[23],2 µg/mL
same,MIC,[24],2 µg/mL
same,MIC,[25],4 µg/mL
same,MIC,[26],2 µg/mL
same,MIC,[27],16 µg/mL
same,MIC,[28],8 µg/mL
same,MIC,[29],4 µg/mL
same,MIC,[30],4 µg/mL
same,MIC,[31],4 µg/mL
same,MIC,[32],64 µg/mL
same,MIC,[33],4 µg/mL
same,MIC,[34],1 µg/mL
same,MIC,[35],8 µg/mL
same,MIC,[36],4 µg/mL
same,MIC,[37],16 µg/mL
same,MIC,[38],2 µg/mL
same,MIC,[39],4 µg/mL
same,MIC,[40],1 µg/mL
same,MIC,[41],2 µg/mL
same,MIC,[42],64 µg/mL
same,MIC,[43],1 µg/mL
